Data taken from ChEMBL document CHEMBL1671645, “Pharmacokinetics and absorption of posaconazole oral suspension under various gastric conditions in healthy volunteers” (Antimicrob Agents Chemother, 2009).

Legend:
Homo sapiens [1] = test: AUC in fasted healthy human at 400 mg BID, po administered as suspension for 7 days; assay type: ADME, organism-based, Plasma; conditions: in vivo, 168 h
Procedure, shortened: (§1)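 Twelve healthy subjects took oral suspension for 7 days as 400 mg BID or 200 mg QID, either fasting or with a Boost-type nutritional supplement, in a crossover with 14–21 day washouts. Nonfat snacks of 800 cal/day or less were allowed. Plasma was sampled 0–168 h after the day-7 morning dose only and analysed by LC-MS/MS. AUC is AUC_τ, normalized to dose.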

Homo sapiens [2] = test: AUC in healthy human at 400 mg BID, po administered as suspension for 7 days coadministered with nutritional supplement; assay type: ADME, organism-based, Plasma; conditions: in vivo, 168 h; procedure, shortened: as §1
[3] = AUC in fasted healthy human at 400 mg administered as single dose suspension; assay type: ADME, organism-based; conditions: plasma
[4] = AUC in healthy human at 400 mg administered as single dose suspension coadministered with nutritional supplement; assay type: ADME, organism-based; conditions: plasma
Procedure, shortened: (§2)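 A three-way crossover in 13 healthy subjects gave one 400 mg oral suspension dose with a nutritional supplement, either alone, with metoclopramide 10 mg orally three times daily on the day before and the day of dosing, or with a single 4 mg dose of loperamide. Plasma was taken 0–168 h for LC-MS/MS. Analysis was noncompartmental.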

[5] = AUC in healthy human at 400 mg administered as single dose suspension coadministered with nutritional supplement and 10 mg metoclopramide; assay type: ADME, organism-based; conditions: plasma; procedure, shortened: as §2
[6] = Tmax in fasted healthy human at 400 mg administered as single dose suspension; assay type: ADME, organism-based; conditions: in vivo
Procedure, shortened: (§3)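 Single oral suspension dose in fasting healthy volunteers, alone, with 12 oz ginger ale, after esomeprazole 40 mg once each morning days −2 to 1, or both; four-way crossover, 7–10-day washout. EDTA plasma 0–168 h. LC-MS/MS (LLOQ 5.00 ng/ml). t1/2 = ln(2)/K from terminal log-linear regression; Tmax median.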

[7] = Tmax in fasted healthy human at 400 mg administered as single dose suspension coadministered with acidic carbonated beverage and proton pump inhibitor; assay type: ADME, organism-based; conditions: in vivo; procedure, shortened: as §3
[8] = Tmax in fasted healthy human at 400 mg administered as single dose suspension after 20 mins after consumption of high fat meal; assay type: ADME, organism-based; conditions: in vivo
Procedure, shortened: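 Single oral suspension dose in healthy volunteers while fasting, 5 min before, midway through (about 10 min into a 20-min meal), or 20 min after a high-fat meal (approx 50 g fat); four-way crossover, 7–10-day washout. Plasma 0–168 h by LC-MS/MS (LLOQ 5.00 ng/ml). t1/2 = ln(2)/K; Tmax median.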

[9] = Apparent total body clearance in fasted healthy human at 400 mg administered as single dose suspension; assay type: ADME, organism-based; conditions: in vivo
[10] = Apparent total body clearance in fasted healthy human at 400 mg administered as single dose suspension coadministered with acidic carbonated beverage and proton pump inhibitor; assay type: ADME, organism-based; conditions: in vivo
Procedure, shortened: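 This was a four-way crossover in 12 healthy subjects with 7–10 day washouts. Each took one fasting 400 mg oral suspension dose, with 12 oz ginger ale and/or esomeprazole 40 mg once each morning on days −2 to 1, with dosing on day 1. Plasma was sampled 0–168 h and measured by LC-MS/MS (LLOQ 5.00 ng/ml). Analysis was noncompartmental, with CL/F = dose/AUC_I and V/F = (CL/F)/K.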

[11] = Half life in healthy human at 400 mg administered as single dose suspension coadministered with nutritional supplement; assay type: ADME, organism-based; conditions: in vivo
Procedure, shortened: (§4)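 Single oral suspension dose with nutritional supplement, alone or with metoclopramide 10 mg orally three times daily on the day before and the day of dosing; three-way crossover, 7–10-day washout. EDTA plasma predose to 168 h, LC-MS/MS (LLOQ 5.00 ng/ml). t1/2 = ln(2)/K from terminal slope; Tmax median.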

[12] = Half life in healthy human at 400 mg administered as single dose suspension coadministered with nutritional supplement and 10 mg metoclopramide; assay type: ADME, organism-based; conditions: in vivo; procedure, shortened: as §4
[13] = Half life in healthy human at 400 mg administered as single dose suspension coadministered with nutritional supplement and 4 mg loperamide as two 2 mg tablets; assay type: ADME, organism-based; conditions: in vivo
Procedure, shortened: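 Oral suspension (40 mg/ml) single dose with nutritional supplement plus loperamide 4 mg single dose, healthy volunteers, three-way crossover with 7–10-day washout. EDTA plasma drawn predose and 1–168 h postdose. LC-MS/MS assay (LLOQ 5.00 ng/ml). Noncompartmental parameters; Tmax reported as median (range).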

Homo sapiens [14] = test: Toxicity in healthy human assessed as adverse events at 400 mg administered as single dose suspension; assay type: organism-based; conditions: in vivo
Procedure, shortened: (§5)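 Healthy volunteers monitored for adverse events, vital signs, clinical laboratory values and 12-lead ECG. Adverse events tabulated by body system or organ class and severity and summarized by treatment across the crossover regimens.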

Homo sapiens [15] = test: Toxicity in healthy human assessed as adverse events at 400 mg administered as single dose suspension coadministered with acidic carbonated beverage and proton pump inhibitor; assay type: organism-based; parameters: scale not given: the % may be the effect or the level left; conditions: in vivo; procedure, shortened: as §5
Homo sapiens [16] = test: Toxicity in healthy human assessed as adverse events at 400 mg administered as single dose suspension coadministered with nutritional supplement; assay type: organism-based; conditions: in vivo; procedure, shortened: as §5
Homo sapiens [17] = test: Toxicity in healthy human assessed as adverse events at 400 mg administered as single dose suspension coadministered with nutritional supplement and 10 mg metoclopramide; assay type: organism-based; conditions: in vivo; procedure, shortened: as §5
Homo sapiens [18] = test: Toxicity in healthy human assessed as dizziness at 200 mg QID, po administered as suspension for 7 days; assay type: organism-based; conditions: in vivo, 168 h; procedure, shortened: as §5
Homo sapiens [19] = test: Toxicity in healthy human assessed as dizziness at 200 mg QID, po administered as suspension for 7 days coadministered with nutritional supplement; assay type: organism-based; conditions: in vivo, 168 h
Procedure, shortened: (§6)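 Healthy volunteers (n = 12) took oral posaconazole suspension (40 mg/ml) with Boost at each dose for 7 days in a four-way randomized crossover with a 14- to 21-day washout. Subjects stayed fasted throughout, with nonfat snacks up to 800 cal/day allowed. Safety covered adverse events, vital signs, clinical labs and 12-lead ECG, with AEs tabulated by body system and severity per treatment.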

Homo sapiens [20] = test: Toxicity in healthy human assessed as headache at 200 mg QID, po administered as suspension for 7 days coadministered with nutritional supplement; assay type: organism-based; conditions: in vivo, 168 h
Procedure, shortened: as §6, with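 “mg/ml)” for “mg/ml) with Boost at each dose”, “allowed. Where given, Boost was taken with each dose.” for “allowed.”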

Homo sapiens [21] = test: Toxicity in healthy human assessed as dizziness at 400 mg administered as single dose suspension coadministered with nutritional supplement and 4 mg loperamide as two 2 mg tablets; assay type: organism-based; conditions: in vivo
Procedure, shortened: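 Three-way randomized crossover in 13 healthy volunteers with a 7- to 10-day washout. Each period was one 400-mg oral posaconazole suspension dose with a nutritional supplement. Metoclopramide 10 mg was given orally three times daily on the day before and the day of dosing; loperamide was a single 4 mg. Safety was assessed from adverse events, tabulated by body system and severity per treatment.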

[22] = Cmax in fasted healthy human plasma at 400 mg BID, po administered as suspension for 7 days; assay type: ADME, organism-based; parameters: dose 400 mg, route oral; procedure, shortened: as §1
[23] = Cmax in fasted healthy human plasma at 400 mg administered as single dose suspension; assay type: ADME, organism-based; parameters: dose 400 mg
[24] = Cmax in healthy human plasma at 400 mg administered as single dose suspension coadministered with nutritional supplement; assay type: ADME, organism-based; parameters: dose 400 mg; procedure, shortened: as §2

`CC[C@@H]([C@H](C)O)n1ncn(-c2ccc(N3CCN(c4ccc(OC[C@@H]5CO[C@@](Cn6cncn6)(c6ccc(F)cc6F)C5)cc4)CC3)cc2)c1=O` [POSACONAZOLE] gave an AUC (Homo sapiens [1]) of 52300 ng·h/mL, an AUC (Homo sapiens [2]) of 80600 ng·h/mL and an AUC [3] of 4280 ng·h/mL. It also gave an AUC [4] of 8960 ng·h/mL, an AUC [5] of 7390 ng·h/mL and a Tmax [6] of 5 h. For the same molecule, the Tmax [7] was 6 h, the Tmax [8] was 6 h and the CL/F [9] was 1390 mL/min. It also gave a CL/F [10] of 1620 mL/min, a half-life [11] of 1460 min and a half-life [12] of 1660 min. For the same molecule, the half-life [13] was 1650 min, the Activity (Homo sapiens [14]) was 25% and the Activity (Homo sapiens [15]) was 25%. For the same molecule, the Activity (Homo sapiens [16]) was 38%, the Activity (Homo sapiens [17]) was 38% and the Activity (Homo sapiens [18]) was 33%. The Activity (Homo sapiens [19]) was 33%, the Activity (Homo sapiens [20]) was 25% and the Activity (Homo sapiens [21]) was 15%. It also gave a Cmax [22] of 982 ng/mL, a Cmax [23] of 181 ng/mL and a Cmax [24] of 303 ng/mL.
